One series deals with T1, C-C chemokine receptor type 1 (Homo sapiens, UniProt P32246).
T1 sequence (P32246 whole entry): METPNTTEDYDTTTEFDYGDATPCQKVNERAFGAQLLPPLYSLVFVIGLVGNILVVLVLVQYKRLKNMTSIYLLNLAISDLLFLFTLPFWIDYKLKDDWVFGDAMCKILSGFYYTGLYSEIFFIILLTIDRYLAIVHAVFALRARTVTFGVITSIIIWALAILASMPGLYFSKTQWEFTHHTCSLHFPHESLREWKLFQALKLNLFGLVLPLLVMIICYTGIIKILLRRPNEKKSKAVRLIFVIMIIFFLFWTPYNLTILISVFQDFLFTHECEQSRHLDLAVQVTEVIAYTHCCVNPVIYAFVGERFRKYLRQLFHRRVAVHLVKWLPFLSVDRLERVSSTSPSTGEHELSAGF
The experiment in a line: Antagonist activity at recombinant CCR1 (unknown origin) expressed in non-adherent cells co-expressing Galpha16 assessed as inhibition of MIP-1 alpha-induced calcium flux by Fluo-4 NW or Calcium 4 dye based FLIPR TETRA assay. Type of series: functional, cell-based.
Conditions: not given
A digest of the protocol: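 The cells stably co-express CCR1 and Gα16 and were loaded with dye for 1 h at room temperature with probenecid (Method A: Fluo-4 NW; Method B: Calcium 4), then plated at 20,000 cells/well. Compounds were tested at 10 doses from a 3,000 nM top (A 3-fold steps, B 4-fold), in 1% DMSO and HBSS/20 mM HEPES pH 7.4. Preincubation was 1 h at room temperature in the dark (A) or 30 min at 37°C then 30 min at room temperature (B). MIP-1α was added at EC80 and the calcium flux recorded.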
In the case of `Cc1c(C(=O)NCc2cccnc2)cnn1-c1ccc(Cl)cc1`, the IC50 (usually the midpoint of a concentration-inhibition curve) was > 3000 nM. In the case of `Cc1c(C(=O)NCc2cccc(C(F)(F)F)c2)cnn1-c1ccc(Cl)c(Cl)c1`, the IC50 stood at 500 nM. On the same count and under the same terms, under `Cc1c(C(=O)N[C@@H](C)c2cccc(C(F)(F)F)c2F)cnn1-c1ccc(Cl)cc1` stands 28 nM. On to `Cc1nc(-c2ccc(Cl)cc2)sc1C(=O)NCc1cccc(C(F)(F)F)c1`, for which the IC50 is > 3000 nM. Regarding `Cc1c(C(=O)NCc2cccc(N)c2)cnn1-c1ccc(Cl)cc1`, the IC50 is > 3000 nM. As to `CC[C@H](NC(=O)c1cnn(-c2ccc(Cl)cc2)c1C)c1cccc(C(F)(F)F)c1F`, the IC50 came out at 13 nM. As for `Cc1c(C(=O)NCc2cccc(C(F)(F)F)c2)nnn1-c1ccc(Cl)cc1`, the IC50 came to 2400 nM. For `Cc1c(C(=O)NCc2cccc(C(F)(F)F)c2)cnn1-c1ccccc1Cl`, the IC50 is > 3000 nM. As to `O=C(NCc1cccc(C(F)(F)F)c1)c1cnn(-c2ccc(Cl)c(Cl)c2)c1`, the IC50 is > 3000 nM.

As to `Cc1nn(-c2ccc(Cl)c(Cl)c2)c(C)c1C(=O)NCc1cccc(C(F)(F)F)c1`, the IC50 was > 3000 nM. Still for that read-out and setting: the figure for `Cc1c(C(=O)NCc2cccc(C(F)(F)F)c2)cnn1-c1ccc(Cl)cc1` is 600 nM. As for `Cc1nc(C(=O)NCc2cccc(C(F)(F)F)c2)nn1-c1ccc(Cl)cc1`, the IC50 was > 3000 nM. In the case of `Cc1c(C(=O)NCc2cccc(C(F)(F)F)c2)cnn1-c1cccc(Cl)c1`, the IC50 was > 3000 nM.

Consider `Cc1c(C(=O)NCc2ccc(S(C)(=O)=O)cc2)cnn1-c1ccc(Cl)cc1`, for which the IC50 amounted to 1700 nM. Consider `Cc1c(C(=O)NCc2cccc(C(F)(F)F)c2)cnn1-c1cccc(C(F)(F)F)c1`, for which the IC50 was > 3000 nM.

As to `Cn1cc(C(=O)NCc2cccc(C(F)(F)F)c2)nc1-c1ccc(Cl)cc1`, the IC50 is > 3000 nM. Consider `CCCC(NC(=O)c1cnn(-c2ccc(Cl)cc2)c1C)c1ccc(S(C)(=O)=O)nc1` (stereo not drawn), for which the IC50 came to 47 nM. As for `CC(C)[C@@H](NC(=O)NCC(C)(C)O)C(=O)N1CC[C@](O)(c2ccc(Cl)cc2)C(C)(C)C1` [BMS-817399], the IC50 was found to be 3 nM. For the molecule `COCc1c(C(=O)NCc2cccc(C(F)(F)F)c2)cnn1-c1ccc(Cl)cc1`, the concentration for half-maximal inhibition (IC50) was > 3000 nM. As to `Cc1c(C(=O)NCc2cccc(C(F)(F)F)c2)cnn1Cc1ccccc1`, the IC50 was > 3000 nM. As to `Nc1c(C(=O)NCc2cccc(C(F)(F)F)c2)cnn1-c1ccc(Cl)cc1`, the half-maximal inhibitory concentration (IC50) is > 3000 nM.

Regarding `Cn1c(C(=O)NCc2cccc(C(F)(F)F)c2)cnc1-c1ccc(Cl)cc1`, the IC50 was > 3000 nM. Still for that read-out and setting: under `Cc1c(C(=O)NCc2ccccc2S(C)(=O)=O)cnn1-c1ccc(Cl)cc1` stands > 3000 nM; under `Cc1c(C(=O)NCc2cccc(C(F)(F)F)c2)cnn1-c1ccccc1`, > 3000 nM; under `Cc1cc(C(=O)NCc2cccc(C(F)(F)F)c2)c(C)n1-c1ccc(Cl)cc1`, 350 nM. Consider `Cc1cc(-c2ccc(Cl)cc2)sc1C(=O)NCc1cccc(C(F)(F)F)c1`, for which the half-inhibitory concentration (IC50) was 1900 nM.

On to `Cc1c(C(=O)NCc2cccc(C(N)=O)c2)cnn1-c1ccc(Cl)cc1`, for which the IC50 is > 3000 nM. Turning to `Cc1c(C(=O)NCc2cccc(S(C)(=O)=O)c2)cnn1-c1ccc(Cl)cc1`, the IC50 is 2100 nM. Take `COc1cc(N2CCN(C(=O)Cn3nc(-c4ncc[nH]4)c4cccnc43)CC2)ccc1Cl` [CCX354]: the IC50 is 2 nM.

For `Cc1c(C(=O)NCc2ccccn2)cnn1-c1ccc(Cl)cc1`, the IC50 is > 3000 nM. Regarding `CN(C)c1c(C(=O)NCc2cccc(C(F)(F)F)c2)cnn1-c1ccc(Cl)cc1`, the IC50 was > 3000 nM. Take `CCC[C@H](NC(=O)c1cnn(-c2ccc(Cl)cc2)c1C)c1cccc(C(F)(F)F)c1F`: the 50% inhibitory concentration (IC50) turned out to be 10 nM.

`Cc1c(C(=O)NCc2cccc(C(F)(F)F)c2)cnn1-c1ccc(F)cc1`: the IC50 is 790 nM.

As to `Cc1c(C(=O)NCc2cccc(C(F)(F)F)c2)cnn1-c1ccc([N+](=O)[O-])cc1`, the IC50 turned out to be 960 nM. Still for that read-out and setting: under `O=C(NCc1cccc(C(F)(F)F)c1)c1cnn(-c2ccc(Cl)cc2)c1C(F)(F)F` stands > 3000 nM; under `CC(C)(O)c1ccc2c(c1)/C(=C\CCN1CC[C@](O)(c3ccc(Cl)cc3)C(C)(C)C1)c1cccnc1CO2`, 0.8 nM. On to `CNS(=O)(=O)c1ccc(CNC(=O)c2cnn(-c3ccc(Cl)cc3)c2C)cc1`, for which the IC50 came out at 420 nM. As to `Cc1c(C(=O)NCc2ccc(S(C)(=O)=O)nc2)cnn1-c1ccc(Cl)c(Cl)c1`, the IC50 was > 3000 nM. As to `Cc1cccc(-n2ncc(C(=O)NCc3cccc(C(F)(F)F)c3)c2C)c1`, the half-maximal inhibitory concentration (IC50) is > 3000 nM. On to `O=C(NCc1cccc(C(F)(F)F)c1)c1cnn(-c2ccc(Cl)cc2)c1CO`, for which the IC50 was determined as 1200 nM. Still for that read-out and setting: under `Cc1c(C(=O)NCc2ccncc2)cnn1-c1ccc(Cl)cc1` stands > 3000 nM. On to `Cc1c(C(=O)NCc2cccc(O)c2)cnn1-c1ccc(Cl)cc1`, for which the IC50 was > 3000 nM.

Tested on in another series: not listed separately
The series is described as follows: Aqueous solubility of the compound. Format: physicochemical. Particulars: water.
As for `Cc1c(C(=O)NCc2cccc(C(F)(F)F)c2)cnn1-c1ccc(Cl)c(Cl)c1`, the solubility – broadly, how much of the substance goes into solution per volume – is < 1 µg/mL.
